In ChEMBL document CHEMBL4373703 (J Med Chem, 2019):
In brackets after ≈: the same amount, converted by molar mass. Activity calls are given as the source filed them. No cut-off for these calls is given here.

How the values were obtained:
[1] = Intrinsic clearance in human liver microsomes at 1 uM in presence of NADPH measured up to 30 mins by LC-MS/MS analysis; type: ADME, Microsome; details: read-out: CLH
[2] = Stability of the compound in plasma (unknown origin) assessed as compound remaining at 4 hrs; type: ADME, cell-free; details: read-out: Stability
[3] = Kinetic solubility of the compound; type: physicochemical; details: read-out: Kinetic_solubility
[4] = Apparent permeability across apical to basolateral side in human Caco2 cells at 1 uM incubated for 2 hrs by LC-MS/MS analysis; type: ADME, cell-based; details: Caco-2
[5] = biological target: T1, Tyrosine-protein kinase BTK (Homo sapiens, UniProt Q06187); experiment: Covalent inhibition of N-terminal GST-fused human BTK (2-659(end) amino acids) expressed in baculovirus expression system using FITC-AHA-EEPLYWSFPAKKK-NH2 as substrate incubated for 90 mins by microfluidic off-Chip Mobility Shift Assay
Mus musculus [6] = experiment: Inhibition of B cell activation in C57BL/6 mouse at 1 mg/kg, po after 1 hr relative to control; type: functional; details: Mus musculus, C57BL/6, po, 1 h
Outline: (§1)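 Normal C57BL/6 mice received a single oral dose of 1 mg/kg and were tested in an in vivo B cell stimulation assay. Inhibition of B cell activation was read at 1 h and 24 h after dosing.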

Mus musculus [7] = experiment: Inhibition of B cell activation in C57BL/6 mouse at 1 mg/kg, po after 0.25 hr relative to control; type: functional; details: Mus musculus, C57BL/6, po, 0.25 h
hERG (KCNH2) = hERG (KCNH2) (Homo sapiens, UniProt Q12809); experiment: Inhibition of human ERG expressed in HEK293 cells at 10 uM at -80 mV holding potential by […] relative to control; type: cell-based; details: HEK293 cells expressing human ERG
Mus musculus [8] = experiment: Inhibition of B cell activation in C57BL/6 mouse at 1 mg/kg, po after 24 hr relative to control; type: functional; details: Mus musculus, C57BL/6, po, 24 h; outline: as §1
[9] = Cmax in C57BL/6 mouse at 1 mg/kg, po; type: ADME, organism-based; design: dose 1 mg/kg, route oral; details: in vivo
[10] = biological target: T1, Tyrosine-protein kinase BTK; experiment: Inhibition of BTK in human PBMC cells assessed as reduction in anti-IgM-stimulated CD69 expression on B cells preincubated for 60 mins followed by goat F(ab')2 anti-human IgM stimulation and measured after overnight incubation by flow cytometry; type: cell-based
[11] = biological target: Voltage-gated inwardly rectifying potassium channel KCNH2 (Homo sapiens, UniProt Q12809); experiment: Inhibition of human ERG expressed in HEK293 cells at -80 mV holding potential by […]; type: cell-based
[12] = Efflux ratio in human Caco2 cells; type: ADME, cell-based; details: Caco-2
[13] = biological target: Epidermal growth factor receptor (Homo sapiens, UniProt P00533); experiment: Inhibition of N-terminal GST-tagged human EGFR (696 to end aminoacids) expressed in baculovirus infected Sf21 cells
Homo sapiens = organism: Homo sapiens; experiment: Selectivity ratio, ratio of IC50 for EGFR (unknown origin) to IC50 for full length human BTK ([…])
Rattus norvegicus [14] = experiment: Antiarthritic activity in Lewis rat model of collagen-induced arthritis assessed as reduction in ankle swelling at 0.1 mg/kg, po administered via gavage once daily starting from day 6 to day 16 and measured from day 11 to day 17 by caliper method
Rattus norvegicus [15] = experiment: Antiarthritic activity in Lewis rat model of collagen-induced arthritis assessed as reduction in ankle histopathological scores at 0.1 mg/kg, po administered via gavage once daily starting from day 6 to day 16 relative to control; design: scale not given: the % may be the effect or the level left
[16] = biological target: Tyrosine-protein kinase BTK (Homo sapiens, UniProt Q06187, C481S); experiment: Inhibition of BTK Cys481S mutant (unknown origin)
Tyrosine-protein kinase BTK (Homo sapiens, UniProt Q06187, C481S), sequence (Q06187 2-659 C481S limits assumed): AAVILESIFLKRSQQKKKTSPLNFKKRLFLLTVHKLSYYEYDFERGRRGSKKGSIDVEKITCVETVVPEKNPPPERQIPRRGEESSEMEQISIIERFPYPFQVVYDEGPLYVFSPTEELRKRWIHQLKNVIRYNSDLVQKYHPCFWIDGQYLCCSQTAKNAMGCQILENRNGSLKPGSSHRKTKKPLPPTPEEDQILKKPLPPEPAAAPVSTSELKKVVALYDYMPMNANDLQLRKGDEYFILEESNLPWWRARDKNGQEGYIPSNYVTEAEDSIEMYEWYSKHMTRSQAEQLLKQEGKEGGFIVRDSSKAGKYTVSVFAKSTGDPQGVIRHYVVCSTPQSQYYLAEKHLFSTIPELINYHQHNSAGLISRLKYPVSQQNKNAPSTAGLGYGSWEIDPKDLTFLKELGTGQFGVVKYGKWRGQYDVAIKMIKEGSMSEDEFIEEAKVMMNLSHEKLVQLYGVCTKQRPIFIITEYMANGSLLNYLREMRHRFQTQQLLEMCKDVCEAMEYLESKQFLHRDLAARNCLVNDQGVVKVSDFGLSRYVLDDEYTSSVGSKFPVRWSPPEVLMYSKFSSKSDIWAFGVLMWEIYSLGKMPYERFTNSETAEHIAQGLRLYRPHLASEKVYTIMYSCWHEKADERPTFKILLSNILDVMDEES

Epidermal growth factor receptor, sequence (P00533 whole entry): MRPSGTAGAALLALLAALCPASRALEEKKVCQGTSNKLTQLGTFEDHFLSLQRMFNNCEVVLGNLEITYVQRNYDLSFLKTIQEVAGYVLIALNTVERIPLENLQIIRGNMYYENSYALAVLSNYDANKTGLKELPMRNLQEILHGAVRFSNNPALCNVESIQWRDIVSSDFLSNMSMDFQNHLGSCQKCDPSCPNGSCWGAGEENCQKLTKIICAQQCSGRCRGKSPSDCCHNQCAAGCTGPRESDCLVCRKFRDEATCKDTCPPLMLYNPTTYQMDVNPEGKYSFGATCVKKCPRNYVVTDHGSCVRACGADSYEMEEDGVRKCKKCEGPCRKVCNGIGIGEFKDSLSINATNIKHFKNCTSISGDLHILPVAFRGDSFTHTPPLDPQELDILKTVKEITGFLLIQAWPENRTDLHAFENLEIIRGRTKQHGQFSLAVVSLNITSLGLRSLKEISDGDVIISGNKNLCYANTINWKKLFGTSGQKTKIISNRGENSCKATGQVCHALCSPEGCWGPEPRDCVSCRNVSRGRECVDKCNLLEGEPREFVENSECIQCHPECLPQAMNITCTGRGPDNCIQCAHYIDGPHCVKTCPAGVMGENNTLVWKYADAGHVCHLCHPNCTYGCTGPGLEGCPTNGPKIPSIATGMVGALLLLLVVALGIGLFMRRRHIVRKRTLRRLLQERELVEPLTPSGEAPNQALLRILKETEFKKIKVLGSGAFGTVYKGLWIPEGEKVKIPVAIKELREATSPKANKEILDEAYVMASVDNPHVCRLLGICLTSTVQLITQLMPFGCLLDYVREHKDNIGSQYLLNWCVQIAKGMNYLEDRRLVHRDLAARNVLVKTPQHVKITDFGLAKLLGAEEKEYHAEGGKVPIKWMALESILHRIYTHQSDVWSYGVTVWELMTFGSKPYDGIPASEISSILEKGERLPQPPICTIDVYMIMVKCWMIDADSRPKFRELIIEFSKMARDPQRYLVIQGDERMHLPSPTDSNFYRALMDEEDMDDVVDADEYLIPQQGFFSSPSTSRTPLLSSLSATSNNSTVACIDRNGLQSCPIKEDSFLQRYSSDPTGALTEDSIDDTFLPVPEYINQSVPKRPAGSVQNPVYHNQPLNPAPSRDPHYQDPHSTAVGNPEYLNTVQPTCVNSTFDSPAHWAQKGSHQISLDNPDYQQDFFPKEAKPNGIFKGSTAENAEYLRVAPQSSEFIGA
T1 sequence (Q06187 whole entry, the tested form may be a part): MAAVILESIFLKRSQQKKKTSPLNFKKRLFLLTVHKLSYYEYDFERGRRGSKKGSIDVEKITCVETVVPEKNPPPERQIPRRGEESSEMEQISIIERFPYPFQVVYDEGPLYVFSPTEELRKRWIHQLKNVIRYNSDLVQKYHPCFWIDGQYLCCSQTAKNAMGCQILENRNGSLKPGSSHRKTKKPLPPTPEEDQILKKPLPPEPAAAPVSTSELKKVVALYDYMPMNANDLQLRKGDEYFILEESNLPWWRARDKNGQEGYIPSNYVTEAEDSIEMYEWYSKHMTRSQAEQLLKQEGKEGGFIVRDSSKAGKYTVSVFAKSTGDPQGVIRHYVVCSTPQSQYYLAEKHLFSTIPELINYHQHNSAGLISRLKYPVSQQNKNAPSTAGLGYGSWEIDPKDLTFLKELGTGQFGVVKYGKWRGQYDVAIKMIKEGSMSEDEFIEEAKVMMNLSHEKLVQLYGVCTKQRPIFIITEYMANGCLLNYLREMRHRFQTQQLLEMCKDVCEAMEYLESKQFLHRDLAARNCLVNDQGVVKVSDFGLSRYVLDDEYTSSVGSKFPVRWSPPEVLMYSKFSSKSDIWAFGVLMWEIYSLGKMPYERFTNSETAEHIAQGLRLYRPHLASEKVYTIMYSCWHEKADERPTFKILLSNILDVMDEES
hERG (KCNH2), sequence (Q12809 whole entry): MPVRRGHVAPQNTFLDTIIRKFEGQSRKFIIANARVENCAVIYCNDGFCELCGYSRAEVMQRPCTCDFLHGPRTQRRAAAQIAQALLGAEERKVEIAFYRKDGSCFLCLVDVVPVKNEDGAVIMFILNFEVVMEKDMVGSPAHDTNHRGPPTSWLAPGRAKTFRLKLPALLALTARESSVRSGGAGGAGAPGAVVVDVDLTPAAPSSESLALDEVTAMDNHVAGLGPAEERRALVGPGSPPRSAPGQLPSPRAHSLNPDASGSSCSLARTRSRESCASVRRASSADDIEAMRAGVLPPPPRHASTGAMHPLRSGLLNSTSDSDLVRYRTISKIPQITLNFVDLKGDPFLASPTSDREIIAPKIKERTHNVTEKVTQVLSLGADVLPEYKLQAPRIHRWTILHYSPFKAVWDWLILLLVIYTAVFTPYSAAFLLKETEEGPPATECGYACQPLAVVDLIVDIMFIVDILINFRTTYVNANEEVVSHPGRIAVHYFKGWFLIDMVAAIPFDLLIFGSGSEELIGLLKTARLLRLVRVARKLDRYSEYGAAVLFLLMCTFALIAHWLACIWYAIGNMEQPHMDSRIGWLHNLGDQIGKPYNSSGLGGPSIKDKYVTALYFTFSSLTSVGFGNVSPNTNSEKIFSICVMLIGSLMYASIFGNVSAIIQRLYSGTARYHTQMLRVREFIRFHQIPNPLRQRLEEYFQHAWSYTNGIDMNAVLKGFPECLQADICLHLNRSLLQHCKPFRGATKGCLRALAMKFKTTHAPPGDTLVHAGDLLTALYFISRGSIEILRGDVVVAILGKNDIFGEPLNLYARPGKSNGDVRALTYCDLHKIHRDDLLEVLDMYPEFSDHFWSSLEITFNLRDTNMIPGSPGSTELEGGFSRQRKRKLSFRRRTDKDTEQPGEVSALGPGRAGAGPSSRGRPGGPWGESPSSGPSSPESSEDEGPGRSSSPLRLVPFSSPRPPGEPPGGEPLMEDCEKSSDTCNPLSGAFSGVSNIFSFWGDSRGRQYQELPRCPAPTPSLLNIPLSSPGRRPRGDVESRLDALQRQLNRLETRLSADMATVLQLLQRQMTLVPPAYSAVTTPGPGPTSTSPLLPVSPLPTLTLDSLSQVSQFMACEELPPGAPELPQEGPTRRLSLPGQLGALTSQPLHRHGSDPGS
Voltage-gated inwardly rectifying potassium channel KCNH2, sequence (Q12809 whole entry): as above

Row | SMILES | microsomal CLint at 1 µM [1] [µL/min/mg] | solubility kinetic [3] [µM] | Papp A→B at 2 h, 1 µM [4] [×10⁻⁶ cm/s] | IC50 [5] [nM] | further results
1 | C=CS(=O)(=O)N1CCC(CNc2ncnc(N)c2-c2ccc(Oc3ccccc3)cc2)CC1 | – | – | – | – | remaining at 4 h [2]: 16%
2 | C=CC(=O)N[C@H]1CC[C@@H](Nc2ncnc(N)c2-c2ccc(Oc3ccccc3)cc2)CC1 | 41 | 154 (≈ 66.1 µg/mL) | 10 | – | –
3 | Nc1ncnc(NCC2CCN(C(=O)CCl)CC2)c1-c1ccc(Oc2ccccc2)cc1 | – | – | – | – | remaining at 4 h [2]: 49%
4 | C=CC(=O)NC12CCC(Nc3ncnc(N)c3-c3ccc(Oc4ccccc4)cc3)(C1)C2 | 36 | 110 (≈ 47 µg/mL) | 21.7 | 9.9 | IC50 [10]: 70 nM; Ki [11]: 1300 nM; efflux ratio [12]: 1.4
5 | C=CC(=O)N1CC2(CC(Nc3ncnc(N)c3-c3ccc(Oc4ccccc4)cc3)C2)C1 | 777 | 153 (≈ 65.4 µg/mL) | 9.3 | – | Ki [11]: 780 nM
6 | CN(Cc1cnc2nc(N)nc(N)c2n1)c1ccc(C(=O)N[C@@H](CCC(=O)O)C(=O)O)cc1 [METHOTREXATE] | – | – | – | – | Activity (Rattus norvegicus [14]): Active; Activity (Rattus norvegicus [15]): 60%
7 | Nc1ncnc(NCC2CCN(C(=O)C3=CCC3)CC2)c1-c1ccc(Oc2ccccc2)cc1 | – | – | – | 290 | IC50 [10]: 290 nM
8 | C=CC(=O)Nc1cccc(Oc2ncncc2-c2ccc(Oc3ccccc3)cc2)c1 | – | – | – | – | inhibition at 10 µM (hERG (KCNH2)): 46%
9 | C=CC(=O)NC1CCCN(c2ncnc(N)c2-c2ccc(Oc3ccccc3)cc2)C1 (stereo not drawn) | – | – | – | 1500 | –
10 | CC(=O)N1CCC(CNc2ncnc(N)c2-c2ccc(Oc3ccccc3)cc2)CC1 | – | – | – | – | IC50 [16]: 8600 to 8700 nM
11 | C=CC(=O)Nc1cccc(Oc2ccnc(N)c2-c2ccc(Oc3ccccc3)cc2)c1 | – | – | – | 5 | inhibition at 10 µM (hERG (KCNH2)): 81%; IC50 [13]: 140 nM; Ratio IC50 (Homo sapiens): 25 to 30
12 | C=CC(=O)N1CCC(CNc2ncnc(N)c2-c2ccc(C(=O)Nc3ccccc3)cc2)CC1 | – | – | – | 1200 | –
13 | C=CC(=O)Nc1cccc(Nc2ncnc(N)c2-c2ccc(Oc3ccccc3)cc2)c1 | 43 | 16 (≈ 6.78 µg/mL) | 4.2 | 4 | IC50 [10]: 19 nM; Ki [11]: 530 nM; IC50 [13]: 4 nM; efflux ratio [12]: 1.6
14 | C=CC(=O)N[C@@H]1CCC[C@H](Nc2ncnc(N)c2-c2ccc(Oc3ccccc3)cc2)C1 (relative stereo) | 27 | 134 (≈ 57.6 µg/mL) | 11.9 | – | Ki [11]: 1800 nM

Now from value to compound, other results behind:

Row | microsomal CLint at 1 µM [1] [µL/min/mg] | solubility kinetic [3] [µM] | Papp A→B at 2 h, 1 µM [4] [×10⁻⁶ cm/s] | IC50 [5] [nM] | SMILES | further results
15 | 199 | – | – | – | C=CC(=O)N1CCC(CNc2ncnc(N)c2-c2ccc(Oc3cccc(F)c3)cc2)CC1 | –
16 | 688 | – | – | 730 | C=CC(=O)N1CCC(CNc2ncnc(N)c2-c2ccc(Oc3ccncc3)cc2)CC1 | –
17 | 68 | 169 (≈ 75.3 µg/mL) | 9 | – | C=CC(=O)N1CCC(O)(CNc2ncnc(N)c2-c2ccc(Oc3ccccc3)cc2)CC1 | inhibition in vivo at 1 mg/kg (Mus musculus [6]): 42%; inhibition in vivo at 1 mg/kg (Mus musculus [7]): 37%; inhibition at 10 µM (hERG (KCNH2)): 45%; inhibition in vivo at 1 mg/kg (Mus musculus [8]): 15%; Cmax [9]: 257 nM
18 | – | – | – | 8 | C=CC(=O)Nc1cccc(-c2c(N)ncnc2Nc2ccc(Oc3ccccc3)cc2)c1 | IC50 [13]: 1 nM
19 | 277 | < 2.4 | 1.6 | 2.9 to 3 | C=CC(=O)Nc1cccc(Oc2ncnc(N)c2-c2ccc(Oc3ccccc3)cc2)c1 | IC50 [10]: 9.9 nM; inhibition at 10 µM (hERG (KCNH2)): 3%; IC50 [13]: 78 nM; efflux ratio [12]: 4.3; Ratio IC50 (Homo sapiens): 25 to 30
20 | 202 | 158 (≈ 65.6 µg/mL) | 23.6 | – | C=CC(=O)N[C@@H]1CC[C@H](Nc2ncnc(N)c2-c2ccc(Oc3ccccc3)cc2)C1 (relative stereo) | –
21 | 598 | – | – | – | C=CC(=O)N1CCCC(Nc2ncnc(N)c2-c2ccc(Oc3ccccc3)cc2)C1 (single isomer, unassigned) | inhibition at 10 µM (hERG (KCNH2)): 43%; IC50 [13]: 550 nM
22 | 145 | – | – | 18 | C=CC(=O)N1CCC(CNc2ncnc(N)c2-c2ccc(Oc3ccc(C)cc3)cc2)CC1 | –
23 | – | – | – | > 100000 | C=CC(=O)N1CCC(CNc2ncnc(N)c2-c2ccc(Oc3ccccc3)cc2C(F)(F)F)CC1 | –
24 | 77 | 160 (≈ 64.2 µg/mL) | 25.2 | – | C=CC(=O)N1CCC(Nc2ncnc(N)c2-c2ccc(Oc3ccccc3)cc2)C1 (single isomer, unassigned) | inhibition at 10 µM (hERG (KCNH2)): 40%
25 | – | – | – | 0.2 | C#CC(=O)N1CCC(CNc2ncnc(N)c2-c2ccc(Oc3ccccc3)cc2)CC1 | remaining at 4 h [2]: 34%
26 | – | – | – | 44 | C=CC(=O)Nc1cccc(Oc2ccncc2-c2ccc(Oc3ccccc3)cc2)c1 | –
27 | 143 | – | – | 150 | C=CC(=O)N1CCC(CNc2ncnc(N)c2-c2ccc(Oc3ccc(F)cc3)cc2)CC1 | –
28 | 143 | – | – | 160 | C=CC(=O)N1CCC(CNc2ncnc(N)c2-c2cc(F)c(Oc3ccccc3)cc2F)CC1 | –
29 | – | – | – | 1510 | C=CC(=O)N1CCC(Nc2ncnc(N)c2-c2ccc(Oc3ccccc3)cc2)CC1 | –
